In ChEMBL document CHEMBL1821678, “Synthesis and bio-activity evaluation of tetraphenyl(phenylamino) methylene bisphosphonates as antioxidant agents and as potent inhibitors of osteoclasts in vitro” (Eur J Med Chem, 2011):
Values after ≈ are worked out from the molar mass of the structure shown.

Tests used:
[1] = tested on: Radical scavenging activity; assay: Antioxidant activity assessed as DPPH free radical scavenging activity after 30 mins; assay type: functional
How it was run: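 DPPH (85 μM) added to medium containing a range of test concentrations; incubated 30 min at room temperature; decrease in absorbance read at 518 nm. Ascorbic acid served as reference for maximal decrease. Activity expressed as % inhibition of DPPH absorbance relative to standard; IC50 derived.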

[2] = tested on: Osteoclast; assay: In-vitro antibone resorptive activity Sprague-Dawley rat pup long bone osteoclasts assessed as compound concentration causing inhibition of bone resorption after 48 hrs by MTT assay; assay type: functional
How it was run: (§1)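 Osteoclasts scraped from long bones of 1–2-day-old Sprague–Dawley rat pups into Hepes-buffered DMEM with 7–10% heat-inactivated FCS; attached 30 min to bovine cortical bone slices, unattached cells rinsed off. Treated at 10, 50, 100 and 250 μM, 37 °C, 5% CO2; harvested at 24, 48, 72 h; MTT viability read at 492 nm, triplicates; inhibitory ratio reported. Alendronate reference.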

[3] = tested on: Osteoclast; assay: In-vitro antibone resorptive activity Sprague-Dawley rat pup long bone osteoclasts assessed as compound concentration causing inhibition of bone resorption after 24 hrs by MTT assay; assay type: functional; how it was run: as §1
[4] = tested on: Osteoclast; assay: In-vitro antibone resorptive activity Sprague-Dawley rat pup long bone osteoclasts assessed as compound concentration causing inhibition of bone resorption after 72 hrs by MTT assay; assay type: functional; how it was run: as §1
[5] = tested on: Liver; assay: Antioxidant activity in rat liver cells assessed as inhibition of Fe(2+)-asocrbate complex system-induced lipid peroxidation by TBARS assay; assay type: functional, cell-based
How it was run: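 Lipid peroxidation in rat liver cells induced by Fe2+–ascorbate complex; measured as thiobarbituric acid reacting substances (TBARS). Vitamin C standard; IC50 derived.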

[6] = Antioxidant activity assessed as potassium ferricyanide ion reducing power after 20 mins by spectrophotometry; assay type: functional
How it was run: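 Compounds (50–100 μM) mixed with phosphate buffer (0.2 M, pH 6.6) and 1% potassium ferricyanide, 50 °C for 20 min; 10% TCA added, centrifuged; upper layer diluted with water plus 0.1% ferric chloride; absorbance at 700 nm, higher absorbance = greater reducing power. Vitamin C standard.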

| SMILES | IC50 [1] [µg/mL] | Concentration causing inhibition of bone resorption [2] [µM] | Concentration causing inhibition of bone resorption [3] [µM] | inhibitory concentration [4] [µM] | IC50 [5] [µg/mL] | IC50 [6] [µg/mL] | INH [2] [µM] | INH [3] [µM] |
| --- | --- | --- | --- | --- | --- | --- | --- | --- |
| O=[N+]([O-])c1ncc(NC(P(=O)(Oc2ccccc2)Oc2ccccc2)P(=O)(Oc2ccccc2)Oc2ccccc2)s1 | 48.6 (≈ 77.9 µM) | 87.7 | 106.6 | 51.6 | 97.9 (≈ 157 µM) | 3.54 (≈ 5.68 µM) |  |  |
| Cc1ncc(NC(P(=O)(Oc2ccccc2)Oc2ccccc2)P(=O)(Oc2ccccc2)Oc2ccccc2)s1 | 58.4 (≈ 98.6 µM) | 64.2 | 88.4 | 48.8 | 75.2 (≈ 127 µM) | 3.01 (≈ 5.08 µM) |  |  |
| O=P(Oc1ccccc1)(Oc1ccccc1)C(Nc1ccccc1)P(=O)(Oc1ccccc1)Oc1ccccc1 [TETRAPHENYL(PHENYLAMINO)METHYLENE DIPHOSPHONATE] | 80.6 (≈ 141 µM) | 168.2 | 201.6 | 104.4 | 96 (≈ 168 µM) | 3.12 (≈ 5.46 µM) |  |  |
| O=[N+]([O-])c1cccc(NC(P(=O)(Oc2ccccc2)Oc2ccccc2)P(=O)(Oc2ccccc2)Oc2ccccc2)c1 | 39.6 (≈ 64.2 µM) | 28.8 | 49.6 | 14.6 | 85.7 (≈ 139 µM) | 2.09 (≈ 3.39 µM) |  |  |
| COc1ccc(NC(P(=O)(Oc2ccccc2)Oc2ccccc2)P(=O)(Oc2ccccc2)Oc2ccccc2)cc1 | 40.7 (≈ 67.7 µM) | 102.6 | 138.7 | 67.7 | 89.8 (≈ 149 µM) | 2.73 (≈ 4.54 µM) |  |  |
| O=P(Oc1ccccc1)(Oc1ccccc1)C(Nc1ccc(F)cc1)P(=O)(Oc1ccccc1)Oc1ccccc1 | 48.2 (≈ 81.8 µM) | 89.1 | 126.1 | 56.4 | 86.2 (≈ 146 µM) | 2.86 (≈ 4.85 µM) |  |  |
| O=[N+]([O-])c1cc(NC(P(=O)(Oc2ccccc2)Oc2ccccc2)P(=O)(Oc2ccccc2)Oc2ccccc2)ccc1F | 30.1 (≈ 47.4 µM) | 19.1 | 31.2 | 8.1 | 78.5 (≈ 124 µM) | 2.27 (≈ 3.58 µM) |  |  |
| O=P(Oc1ccccc1)(Oc1ccccc1)C(Nc1ccc(F)c(Cl)c1)P(=O)(Oc1ccccc1)Oc1ccccc1 | 32.9 (≈ 52.7 µM) | 21.6 | 32.7 | 10.4 | 80.6 (≈ 129 µM) | 2.14 (≈ 3.43 µM) |  |  |
| O=P(Oc1ccccc1)(Oc1ccccc1)C(Nc1cccc2ncsc12)P(=O)(Oc1ccccc1)Oc1ccccc1 | 47.9 (≈ 76.2 µM) | 95.9 | 125.9 | 54.5 | 84.9 (≈ 135 µM) | 2.44 (≈ 3.88 µM) |  |  |
| O=P(Oc1ccccc1)(Oc1ccccc1)C(Nc1ccc(Cl)cc1)P(=O)(Oc1ccccc1)Oc1ccccc1 | 41.5 (≈ 68.5 µM) | 140.3 | 191.4 | 71.8 | 87.5 (≈ 144 µM) | 2.71 (≈ 4.47 µM) |  |  |
| NCCCC(O)(P(=O)(O)O)P(=O)(O)O [ALENDRONIC ACID] |  |  |  | 20.4 |  |  | 29.6 | 52.7 |
| O=C1O[C@H]([C@@H](O)CO)C(O)=C1O [ASCORBIC ACID] | 32.2 (≈ 183 µM) |  |  |  | 75.2 (≈ 427 µM) | 2.51 (≈ 14.3 µM) |  |  |
